# Published values pooled from the literature.
# Protocols differ between the studies behind these lines.
# Target: cAMP-dependent protein kinase catalytic subunit alpha (PRKACA, Homo sapiens, UniProt P17612)
Compound,read-out,mode,technique,tested at,pH,endpoint,result
C#Cc1n[nH]c2c(-c3cn([C@@H](C)c4ccccc4)c(=O)[nH]c3=O)cc(F)cc12,enzyme activity,inhibitor,,0.1 µM,,inhibition,0%
Nc1ncc(-c2nc(N3CCOCC3)nc(N3CCOCC3)n2)c(C(F)F)n1,binding,,competition with immobilised ligand,10 µM,,remaining binding,85%
Cc1nn(C)cc1-c1nc2c(N3CCN(Cc4ccc(Cl)cc4)CC3)c(Cl)cnc2[nH]1,binding,,competition with immobilised ligand,1 µM,,remaining binding,57%
O=c1[nH]c2ccccc2n1C1CCN(Cc2ccc(-c3[nH]c4cc5ncnc5cc4nc3-c3ccccc3)cc2)CC1,cell-free assay,,,0.5 µM,,remaining signal,106%
COc1ncccc1-c1cnn2ccc(N3CCN(C(=O)OC(C)C)CC3)nc12,binding,,competition with immobilised ligand,1 µM,,remaining binding,66%
Cn1cc(-c2cc(F)cc(N3CCn4c(cc5c4CCCC5)C3=O)c2CO)cc(Nc2ccc(N3CCN(C4COC4)CC3)cn2)c1=O,enzyme activity,inhibitor,,0.1 µM,,inhibition,6%
Nc1ncnc2c1ncn2[C@@H]1O[C@H](COP(=O)(O)OP(=O)(O)OP(=O)(O)O)[C@@H](O)[C@H]1O,enzyme activity,substrate,,,pH 7.4,Km,16.9 µM
C#Cc1n[nH]c2c(-c3cn(C(C)c4ccccn4)c(=O)[nH]c3=O)cc(F)cc12 (stereo not shown),enzyme activity,inhibitor,,1 µM,,inhibition,15.6%
Cn1cc(-c2cccc(N3CCc4c(sc5c4CC(C)(C)C5)C3=O)c2CO)cc(Nc2ccncn2)c1=O,enzyme activity,inhibitor,,1 µM,,inhibition,-3%
Cn1cncc1[C@@](O)(COc1ccc(C#N)cc1-c1ccc(OC(F)(F)F)cc1)c1ccc(C#N)cc1,cell-free assay,,competition with immobilised ligand,1 µM,,remaining binding,94%
